Test results taken from paper PMC4463842 (Molecular Medicine Reports, 2015).

Columns and labels:
[1] = molecular target: peptide-HLA-A*0201 complex (Homo sapiens, UniProt P04439, D140Y/D185E/D98H/E176V/E277Q/G131W/G231S/I119V/I121R/I166T/I218V/L300P/L318F/N151K/N90K/P208A/P217A/Q86G/Q94H/R138H/R169H/T345S); experiment: BFA decay assay; type: binding; settings: T2 cells loaded with 100 µM peptide, 37°C, time required for 50% reduction of the MFI value recorded at time 0
[2] = tested on: MCF-7 cells (HLA-A*0201+, EPS8+); experiment: LDH release cytotoxicity assay of peptide-specific CTLs; type: cell-based, human; settings: effector to target cell ratio 100:1, CTLs induced with peptide 10 µg/ml
Summary of the method: (§1)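 Effectors were CTLs from donor PBMCs after three rounds of peptide stimulation over 3 weeks. Targets were plated at 5,000/well at E:T 100:1, spun 250 × g 4 min, then co-cultured 4–6 h at 37°C, 5% CO2, in phenol red-free medium with 5% FBS. Supernatant LDH gave %cytotoxicity = (experimental − effector spontaneous − target spontaneous)/(target maximum − target spontaneous) ×100. Triplicate wells, three repeats.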

[3] = tested on: T2 cells pulsed with corresponding peptides; experiment: as above; type: cell-based, human; settings: effector to target cell ratio 100:1
Summary of the method: as §1

DC50 [1] [h] | Sequence | average lysis rate of MCF-7 cells ([2]; donor 1) [%] | average lysis rate of MCF-7 cells ([2]; donor 2) [%] | lysis rate of T2 cells loaded with the corresponding peptide ([3]; donor 1) [%] | lysis rate of T2 cells loaded with the corresponding peptide ([3]; donor 2) [%]
6 to 8 | ILDDIEFFI [Peptide 276] |  |  |  | 
>8 | QLAESVANV [Peptide 455] |  |  |  | 
 | KLLDAKGKV [Peptide 92] | 51.28±1.54 | 54.22±3.01 | 45.41±4.16 | 35.23±1.50
>8 | FLFTPLNMV [Peptide 360] |  |  |  | 
